Results on 69 molecules are retold here after ChEMBL document CHEMBL4513216, “Probing the Open Global Health Chemical Diversity Library for Multistage-Active Starting Points for Next-Generation Antimalarials” (ACS Infect Dis, 2020).

This series can be described thus: Toxicity liver stage against HepG2, at 10uM. The arrangement: test concentration 10 uM, cell line HepG2-A16-CD81EGFP. The settings on record: human, HepG2-A16-CD81EGFP cells; read-out: INHIBITION
It is filed as cell-based. The gist of the method: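 Uninfected HepG2-A16-CD81EGFP cells, 3 × 10^3 per well, 1536-well, plated on prespotted compound at 10 μM final, parasite-free screening media added to match infected plates; puromycin 10 μM positive, DMSO 0.5% negative; run in parallel with 48 h PbLuc assay at 37 °C, 5% CO2; viability by CellTiter-Glo luminescence, normalized to controls.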
`COC1CCN(C(=O)c2cc(-c3ccc(Cl)cc3)on2)CC1`: the cytotoxicity at 10 µM is -0.885%.
Turning to `CO[C@H]1C(=O)N(C)C2(CCNCC2)[C@@H]1C(=O)Nc1ccccc1`, the cytotoxicity at 10 µM is 6.17%.
For `N[C@@H]1c2ccccc2C2(CCN(C(=O)c3ccc(CO)o3)CC2)[C@H]1O`, the cytotoxicity at 10 µM was found to be 3.92%.
For the molecule `O=C1OCCN1c1cccc(CNS(=O)(=O)Cc2ccc(F)cc2)c1`, the cytotoxicity at 10 µM came out at 4.77%.
`O=C(Cc1ccccc1Br)NCC(=O)Nc1cn[nH]c1`: the cytotoxicity at 10 µM worked out at 7.44%.
On to `CCC(=O)NCC(=O)NCC(C)(C)c1cccc(Br)c1`, for which the cytotoxicity at 10 µM is -2.32%.
Take `Cc1ccc(CN2CCC3(CC2)CC(c2cccnc2)CO3)s1` (centres undefined): the cytotoxicity at 10 µM was -9.7%.
The same measure for `COc1cccc(C2=CCN(CCN3CCCC3=O)CC2)c1`: -10.6%; for `Cc1nc(C)n(CC2CCCCN2Cc2cn3ccccc3n2)n1` (centres undefined): -4.47%.
Consider `O=C1CC(NS(=O)(=O)NCc2ccccc2)CN1c1ccccc1Cl` (centres undefined), for which the cytotoxicity at 10 µM is -5.68%.
Then `CS(=O)(=O)N1CC[C@H](c2nc3ccc(C(F)(F)F)cc3[nH]2)C1`, with 0.0915%.
`O=C1C[C@@H]2CC[C@H](CN1)N2c1cc(-c2ccccc2F)nc2ccnn12`: the cytotoxicity at 10 µM amounted to 20.4%.
`c1ccc(-c2nc3c(c(NCCn4ccnn4)n2)CCNCC3)nc1`: the cytotoxicity at 10 µM was -51.1%.
As for `COC(=O)c1cccc(-c2c[nH]c(C)n2)c1`, the cytotoxicity at 10 µM was -0.734%.
Regarding `CCC(C(=O)Nc1ccc(-c2nc(C)n[nH]2)cc1)N1CCCC1=O` (centres undefined), the cytotoxicity at 10 µM was -44.8%.
The same measure for `c1ccc(Cn2cc(CNC3CCc4ncnn4C3)cn2)cc1` (centres undefined): -1.61%; for `CCC(=O)NC(CC)c1ccccc1C` (centres undefined): 5.14%.
On to `COCC(=O)N1CC[C@H]2O[C@@H](C)C[C@H]2C1`, for which the cytotoxicity at 10 µM is -66.1%.
For the molecule `Cc1nc(C)n(CC2CCCCN2CCCC#N)n1` (centres undefined), the cytotoxicity at 10 µM worked out at 6.73%.
Take `CCc1c(C)nc2ccccc2c1N1CCC(C(=O)NC)CC1`: the cytotoxicity at 10 µM came out at 3.85%.
`CCN1CC(C(=O)NCCCc2nc(C)c(C)s2)CC1=O` (centres undefined): the cytotoxicity at 10 µM is -7.03%.
Turning to `COc1cc(N2CC[C@@H]3O[C@H](C(=O)NCC4CC4)C[C@@H]32)ncn1`, the cytotoxicity at 10 µM was determined as 10.7%.
`Cc1nn(C)c(Cl)c1C1CCCN1C(=O)c1ccc2nncn2c1` (centres undefined): the cytotoxicity at 10 µM was -10.2%.
Then `CCn1nc(C)c(NC(=O)CCn2ncc3cc(C)ccc32)c1C`, with 10.8%; and `c1c(CN2CCCC2)nc2n1CCN(CC1CC1)C2`, with -136%; and `NC(=O)c1csc(N2C[C@@H](CN3CCOCC3)[C@@H](CO)C2)n1`, with 2.97%.
For `CSCCc1ccc(NC(=O)NCc2ccnc(N(C)C)c2)cc1`, the cytotoxicity at 10 µM worked out at 0.661%.
The same measure for `Cc1ccccc1C1CCN(CCn2cc(-c3cccc(O)c3)nn2)C1` (centres undefined): 18.2%; for `Cn1cc(CNCCOc2ccc(F)c(F)c2)c(-c2cccnc2)n1`: -2.53%.
The same measure for `Cc1cc(CN2CCCC2Cn2cccn2)no1` (centres undefined): -4.36%; for `Cc1ccc(-c2cc(C(=O)N3CCCC3c3cccnc3)[nH]n2)o1` (centres undefined): -1.41%; for `O=C(C1CCOC1)N1C[C@H]2CN(Cc3ccccn3)C[C@H]2C1` (some centres undefined): 1.03%.
For the molecule `CNC(=O)[C@@H]1C[C@@H](NC(=O)Cc2cccs2)CN1C1CCOCC1`, the cytotoxicity at 10 µM came to 2.7%.
Consider `COc1nc2ccn(CCNc3cc(C)ccn3)c(=O)c2cc1C#N`, for which the cytotoxicity at 10 µM came out at 11.7%.
With `Cc1nnc2n1CCN(C(C(=O)N1CCCCC1)c1ccccc1)C2` (centres undefined), the cytotoxicity at 10 µM is -5.83%.
As to `COc1ccc(C(=O)CCC(=O)NCc2c(C)noc2C)cc1F`, the cytotoxicity at 10 µM stood at 2.43%.
`Cc1noc(C)c1C(=O)N1CCCN(Cc2cscn2)CC1`: the cytotoxicity at 10 µM is -1.56%.
For `CCNC(=O)N1CCC(OC)c2ccccc2N(CC(=O)NC)C(=O)C1` (centres undefined), the cytotoxicity at 10 µM came out at 5.5%.
As to `Cc1nn(C)c(C)c1C(=O)N1CCN(c2ccncc2Cl)CC1`, the cytotoxicity at 10 µM is -2.25%.
The same measure for `CCCS(=O)(=O)N1CC[C@@H]2[C@@H]1CC(=O)N2Cc1csc(C)n1`: -134%; for `COc1ccc2nnc(CCCC(=O)NCCC3=CCCCC3)n2n1`: 2.73%; for `COc1ccc(-c2cnc3c(c2)CN(C2CC2)C(=O)CCN3)cc1`: 4.09%.
The same measure for `O=C(O)c1cc(-c2cccnc2)cc(S(=O)(=O)NCc2ccccn2)c1`: -49.9%; for `c1cncc(OCc2noc3c2CN(Cc2ccsc2)CC3)c1`: 4.76%; for `Cc1cccc(OCCSCCn2nc3ccccn3c2=O)c1`: 6.47%.
On to `O=C(CN1CCc2ccccc2C1)NCc1cc2n(n1)CCCNC2`, for which the cytotoxicity at 10 µM was 2.22%.
Turning to `O=C(NCCCO)NCCc1cc(F)ccc1F`, the cytotoxicity at 10 µM stood at 2.37%.
Consider `O=C(O)C1(Cc2cc(-c3ccc(F)cc3F)no2)CCOCC1`, for which the cytotoxicity at 10 µM amounted to 3.37%.
In the case of `CCS(=O)(=O)c1ccccc1N1CCC(NC(C)=O)CC1`, the cytotoxicity at 10 µM is -5.31%.
Take `CCc1n[nH]c(C2CN(C(=O)CCc3cccs3)CCO2)n1` (centres undefined): the cytotoxicity at 10 µM worked out at 5.73%.
The same measure for `Cc1cc(C)n2nc(CC(=O)N3CC[C@H]4NCCC[C@]4(CO)C3)nc2n1`: -0.363%; for `CC(OCC1CC1)C(=O)NCc1ccc(Cn2ccnc2)cc1` (centres undefined): 15.6%.
For `CCC(NC(=O)Nc1ccc(OC)c(C)c1)c1ccncc1` (centres undefined), the cytotoxicity at 10 µM is -2.07%.
The same measure for `CC(=O)c1c(F)cccc1N1CCC(NS(=O)(=O)c2ccccc2)CC1`: 53.4%; for `O=C(CCN1CCCC1c1cccc2c1OCCO2)N1CCOCC1` (centres undefined): 25.6%.
As for `Cc1cccc(CN2CCCC[C@H]3CN(c4ncccn4)C[C@H]32)c1`, the cytotoxicity at 10 µM came out at 1.18%.
With `Cc1n[nH]c(C)c1C1COCCN1C(=O)c1n[nH]c2ccccc12` (centres undefined), the cytotoxicity at 10 µM is -3.63%.
Turning to `Cc1nc([C@@H]2C[C@@H]3CCN(C(=O)Cc4cccs4)C[C@H]3O2)no1`, the cytotoxicity at 10 µM was 3.27%.
As for `CN1CCC(O)(CCNC(=O)[C@@]23CNC[C@@H]2CN(C2CCCC2)C3)CC1`, the cytotoxicity at 10 µM is -1.92%.
Take `O=C(Nc1cccnc1)[C@H]1CO[C@H]2CCN(c3ncc(F)cn3)C[C@H]2C1`: the cytotoxicity at 10 µM is -12.8%.
Regarding `Cc1nn(C)c(C)c1C1CCCN1Cc1nc(-c2ccco2)no1` (centres undefined), the cytotoxicity at 10 µM is -3.17%.
Take `O=C(CC1CC1)N1CCC2(COCc3cnc(-c4cccnc4)nc32)C1` (centres undefined): the cytotoxicity at 10 µM was -106%.
For `O=C1CC2(CCNCC2)C(=O)N1c1cccc(F)c1`, the cytotoxicity at 10 µM stood at 1.7%.
On to `CCC[C@@H]1CN(Cc2c[nH]nc2-c2ccc(F)cc2)C[C@H]1NS(C)(=O)=O`, for which the cytotoxicity at 10 µM worked out at 3.25%.
With `CNC(=O)[C@@H]1[C@H]2CN(Cc3ccccn3)CCN2C[C@H]1c1ccccc1`, the cytotoxicity at 10 µM stood at 3.38%.
In the case of `COCC(=O)NCCC(=O)N1CCN(S(=O)(=O)c2cccc(Br)c2)CC1`, the cytotoxicity at 10 µM was -40.4%.
As for `O=C(COc1ccccc1)N1CCC[C@]2(C[C@@H](OCC3CC3)CO2)C1`, the cytotoxicity at 10 µM was -1.69%.
Turning to `Cn1ccc(C(=O)NC2CCN(c3ncccn3)CC2)cc1=O`, the cytotoxicity at 10 µM is -7.32%.
Then `CN1CC(Oc2ccccc2)=NC(SCC(=O)Nc2ccc(Cl)cc2)=N1`, with -10.2%.
